Assay outcomes: PubChem BioAssay, The Scripps Research Institute Molecular Screening Center
Compounds with a hit are over-represented: about 2.8% of the library has one in this group of screens.
pPAFAH inh: pPAFAH (human) enzyme inhibition. Q13093. recombinant pPAFAH, FP-rhodamine probe fluorescence polarization. inhibition, % at 3.39 µM. actives 1.5% (n = 330,000). AID 463082;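 active = inhibition above the mean inhibition across the screen plus 3 SD, cut at about 25% in these data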;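 also: inhibitors block binding of the rhodamine activity-based probe so polarization drops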
PAFAH1B2 FP inh: PAFAH1B2 (human) inhibition; P68402; recombinant PAFAH1B2, FP-rhodamine activity probe, fluorescence polarization; inhibition, % at 3.39 µM; actives 1.2% (n = 340,000); AID 492953;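 active = inhibition above the mean of all tested compounds plus 3 SD, cut at about 24% in these data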
Target sequence (P68402 whole entry, looked up): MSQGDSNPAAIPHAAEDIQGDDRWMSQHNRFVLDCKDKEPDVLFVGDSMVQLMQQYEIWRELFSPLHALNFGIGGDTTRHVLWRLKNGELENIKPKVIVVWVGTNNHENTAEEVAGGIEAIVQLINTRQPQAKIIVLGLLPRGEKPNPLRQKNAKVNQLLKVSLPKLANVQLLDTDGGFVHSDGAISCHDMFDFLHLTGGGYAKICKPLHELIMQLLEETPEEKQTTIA
ASAP1 GAP inh: blocks human ASAP1-stimulated Arf1 GTP hydrolysis | inhibition, % at 16.5 µM | Q9ULH1 | AID 624377 | actives 0.19% (n = 360,000) | GDP FP detection; in the data active = inhibition above about 25%
Target sequence (Q9ULH1 325-724 limits assumed): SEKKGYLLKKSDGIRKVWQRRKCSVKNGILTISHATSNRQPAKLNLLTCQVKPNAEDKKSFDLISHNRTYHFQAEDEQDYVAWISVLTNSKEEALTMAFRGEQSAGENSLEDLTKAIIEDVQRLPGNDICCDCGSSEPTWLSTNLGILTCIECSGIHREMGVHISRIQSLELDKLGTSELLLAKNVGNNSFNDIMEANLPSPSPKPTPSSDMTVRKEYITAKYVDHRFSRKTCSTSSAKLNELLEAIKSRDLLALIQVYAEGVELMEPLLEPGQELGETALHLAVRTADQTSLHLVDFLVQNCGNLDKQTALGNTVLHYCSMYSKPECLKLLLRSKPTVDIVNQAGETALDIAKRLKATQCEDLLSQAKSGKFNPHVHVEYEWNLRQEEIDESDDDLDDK
ARFGAP1 inhibitor: inhibitors of rat ARFGAP1; Q62848; Arfgap1-stimulated ARF1 GTP hydrolysis, GDP FP detection; inhibition, % at 16.5 µM; actives 0.26% (n = 360,000);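 active = inhibition above a per-plate limit, mean inhibition of low control wells plus 3 SD, cut at about 25% in these data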
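System: truncated rat Arfgap1 GAP domain / Medium: HEPES-based buffer, pH 7.5 / Also added: N-terminally truncated human ARF1-GTP substrate / Incubation: enzyme reaction 120 min at 25 °C after 20 min preincubation / Measured by: FP of antibody-bound GDP Alexa 633 tracer, ex 620/em 688 nm / Replicates: singlicate, each compound tested once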
PAFAH2 inh: PAFAH2 (human) inhibition; Q99487; inhibition, % at 3.39 µM; AID 492956; actives 0.99% (n = 340,000); recombinant PAFAH2, FP-rhodamine activity probe, fluorescence polarization;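 active = inhibition above the mean over all tested compounds plus 3 SD, cut at about 30% in these data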;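 also: inhibitors block probe labeling of enzyme so polarization drops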
PAFAH1B3 inh: PAFAH1B3 (human) inhibition; Q15102; recombinant PAFAH1B3, FP-rhodamine probe, fluorescence polarization; inhibition, % at 3.39 µM; actives 0.28% (n = 340,000); AID 492972;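 active = inhibition above the screen-wide average of all tested compounds plus 3 SD, cut at about 25% in these data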
Of the large screens only hits and unclear results are named; the others gave an inactive call.

Cc1ccc(C2SCCN2C(=O)c2ccc([N+](=O)[O-])cc2)cc1 (stereo unspecified)	PAFAH1B2 FP inh 24
Clc1ccccc1/C=C/c1ccnc2ccccc12	pPAFAH inh 31
N#CCC(=O)Nc1ccc(C(=O)OCC(=O)Nc2ccc3ccccc3c2)cc1	pPAFAH inh 33
CC(C)Oc1ccc(CN2CCC2(C)C(=O)NCc2cccc3ccccc23)cc1 (stereo unspecified)	none (no result: pPAFAH inh, PAFAH1B2 FP inh, PAFAH2 inh, PAFAH1B3 inh)
CC(C)c1ccc(NC2CCCN(C(=O)c3ccc4nccnc4c3)C2)cc1 (stereo unspecified)	none
Cc1ccc(NS(=O)(=O)c2ccc(NC(=O)c3ccccc3C(=O)O)cc2)cc1C	pPAFAH inh 26 (no result: PAFAH1B2 FP inh, PAFAH2 inh, PAFAH1B3 inh)
CCC(O)C1CCN(Cc2cn(Cc3ccccc3)nc2-c2cc3ccccc3o2)CC1 (stereo unspecified)	pPAFAH inh 28
Nc1ccn([C@@H]2O[C@H](C(=O)NCCCN3CCCC3=O)[C@@H](O)[C@H]2O)c(=O)n1	none (no result: pPAFAH inh, PAFAH1B2 FP inh, PAFAH2 inh, PAFAH1B3 inh)
O=C(O)COc1ccccc1-c1nc(-c2ccccc2)c(-c2ccccc2)[nH]1	PAFAH1B2 FP inh 36
CCCCNc1c(-c2cccc(-c3ccc(OC)cc3)c2)nc2cc(C)ccn12	none
N=C1C(c2nc(-c3ccc(F)cc3)cs2)=C(O)CN1CCCN1CCOCC1	PAFAH2 inh 38
CCOc1cc(C(=O)OCc2cccc(OC)c2OC)ccc1OCC(=O)N1CCOCC1	pPAFAH inh 32
N#CC1=C(N)NC(SCc2ccc(F)cc2)=C(C#N)C12CCCCC2	PAFAH1B2 FP inh 28
O=C(COC(=O)c1cc(=O)[nH]c2ccccc12)Nc1cccc(S(=O)(=O)N2CCOCC2)c1	none
CC1C/C(=N\NC(=O)c2ccc(NS(=O)(=O)c3ccc(Br)cc3)cc2)CC(C)(C)C1 (stereo unspecified)	PAFAH1B2 FP inh 26
C[C@H](CO)N1C[C@H](C)[C@H](CN(C)Cc2cccc(C(F)(F)F)c2)OCc2ccccc2-c2c(n(C)c3ccccc23)C1=O	none (no result: pPAFAH inh, PAFAH1B2 FP inh, PAFAH2 inh, PAFAH1B3 inh)
O=C(CCNS(=O)(=O)c1ccc(Cl)cc1)N1CCCCCC1	PAFAH1B2 FP inh 27
C[C@H](NC(=O)C1CCN(S(=O)(=O)c2ccccc2)CC1)C(=O)NC1CC1	none (no result: pPAFAH inh, PAFAH1B2 FP inh, PAFAH2 inh, PAFAH1B3 inh)
Cc1cccc(C)c1NC(=O)COC(=O)Cc1ccsc1	none
Nc1nc(Sc2ccc([N+](=O)[O-])c3nonc23)c2[nH]cnc2n1	PAFAH2 inh 30, PAFAH1B3 inh 38 (no result: pPAFAH inh)
O=C(O)Cc1sc(NC2CCCCC2)nc1-c1ccc(Cl)cc1	none
Cc1ccc(S(=O)(=O)NC(=O)Nc2c(C)cccc2C)cc1	none
CC(C)c1ccc(C(=O)COC(=O)C(O)c2ccccc2)cc1 (stereo unspecified)	pPAFAH inh 29
CCN1CCN(C(C(=O)NC2CCCCC2)c2ccnc3ccccc23)CC1 (stereo unspecified)	none (no result: pPAFAH inh, PAFAH1B2 FP inh, PAFAH2 inh, PAFAH1B3 inh)
Cc1oc2c(c1C(=O)NCc1cccnc1)C(=O)c1ccccc1C2=O	none (no result: PAFAH1B2 FP inh, ASAP1 GAP inh, ARFGAP1 inhibitor, PAFAH2 inh, PAFAH1B3 inh)
CCN(c1ccc(C)cc1C)S(=O)(=O)c1nnc(NC(=O)C(C)(C)C)s1	none
O=C(Cc1ccc(F)cc1)c1ccc(O)cc1O	PAFAH1B2 FP inh 25
N#Cc1c(SC(C(=O)O)c2ccccc2)nc2c(c1-c1cccs1)CCCC2 (stereo unspecified)	PAFAH1B2 FP inh 27
O=C(COC(=O)c1ccc(Cl)cc1[N+](=O)[O-])NCc1ccco1	none
COc1ccc(C(=O)CCC(=O)N2CCN(c3ccc([N+](=O)[O-])cc3)CC2)cc1	none
O=[N+]([O-])c1ccc(Cl)c(C[n+]2cccc3ccccc32)c1	none
O=C(OCc1cn(-c2ccc(Cl)c(Cl)c2)nn1)c1ccccc1	PAFAH2 inh 78
O=C(/C=C/c1ccc(S(=O)(=O)N2CCOCC2)cc1)N1CCCCC1	none (no result: pPAFAH inh)
CCNC(=O)OCc1cn(-c2ccc(Cl)cc2)nn1	none
O=C(O)COc1ccc(-c2nc(-c3ccccc3)c(-c3ccccc3)[nH]2)cc1	none
CC1(OC(=O)CCc2ccccc2)C(=O)C=C2C=C(c3ccc(C#N)cc3)N(Cc3ccco3)C=C2C1=O (stereo unspecified)	pPAFAH inh 33
Cc1cnc(CNC(=O)c2csc([C@@H]3C[C@H](O)[C@@H](CO)O3)n2)cn1	none (no result: pPAFAH inh, PAFAH1B2 FP inh, PAFAH2 inh, PAFAH1B3 inh)
COc1ccc(/C=N/Nc2snc(SC)c2C#N)cc1OC	none
Cc1ccc(SC/C(O)=C(\C#N)c2nc3ccccc3s2)cc1	PAFAH1B2 FP inh 29
O=C(COC(=O)Cc1ccsc1)Nc1ccc(F)cc1Cl	pPAFAH inh 29
N#C/C(=C(/O)COC(=O)c1ccc(C#N)cc1)c1nc2ccccc2s1	pPAFAH inh 25
O=C(Nc1ccc(Br)cc1)c1cccc(S(=O)(=O)Nc2cnc3ccccc3c2)c1	pPAFAH inh 27
COC(=O)c1c(NC(=O)C2CCCCC2)sc2c1CC(C)(C)NC2(C)C	none
COc1ccc(N(C(=O)CNC(=O)c2ccco2)C(C(=O)NC2CCCCC2)c2ccco2)cc1 (stereo unspecified)	PAFAH1B2 FP inh 26
CSCCC(C(=O)NCc1ccccc1)n1c(Cc2cc(F)cc(F)c2)nc2ccccc21 (stereo unspecified)	none (no result: pPAFAH inh, PAFAH1B2 FP inh, PAFAH2 inh, PAFAH1B3 inh)
CC1(OC(=O)c2ccco2)C(=O)C=C2C=C(c3ccc(C#N)cc3)OC=C2C1=O (stereo unspecified)	pPAFAH inh 52 (no result: PAFAH1B2 FP inh, ASAP1 GAP inh, ARFGAP1 inhibitor, PAFAH2 inh, PAFAH1B3 inh)
CC(=O)Nc1ccc(NC(=O)c2cc([N+](=O)[O-])cc([N+](=O)[O-])c2)cc1	none
CC(C)(C)c1ccc(OCC(=O)NNC(=O)Cc2cccs2)cc1	PAFAH1B2 FP inh 26
Cc1ccc(C2c3c(n[nH]c3C(C)C)C(=O)N2c2ccccc2)cc1 (stereo unspecified)	none (no result: pPAFAH inh, PAFAH1B2 FP inh, PAFAH2 inh, PAFAH1B3 inh)
O=C(NCC1CCCO1)C(=O)N/N=C/c1ccc(OCc2ccccc2Cl)cc1 (stereo unspecified)	pPAFAH inh 30
Cc1ccc(S(=O)(=O)N2CCOCC2)cc1C(=O)OCC(=O)c1ccc(Br)cc1	PAFAH1B2 FP inh 26
Cc1ccccc1NC(=O)COC(=O)Cc1ccsc1	pPAFAH inh 27
O=C(OCC(=O)c1ccc[nH]1)c1ccccc1	none
O=C(NCc1ccco1)c1cccc2c1C(=O)c1ccc(N3CCC(Cc4ccccc4)CC3)cc1S2(=O)=O	pPAFAH inh 33 (no result: ASAP1 GAP inh, ARFGAP1 inhibitor)
